Assay results as given in ChEMBL document CHEMBL3525963, “Tissue distribution and elimination of [14C]apixaban in rats” (Drug Metab Dispos, 2011).

How the values were obtained:
Design in all cases: dose 5 mg/kg, dosed compound name [14C]-apixaban, route oral
Conditions in all cases: in vivo
Liver [1] = experiment: Biodistribution in male Sprague-Dawley rat liver at 5 mg/kg, po administered as single dose measured after 8 hrs; format: ADME, organism-based
Outline: (§1)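 [14C]apixaban (1.0 mg/mL, 20 μCi/mL) in 0.5% Tween 80 in Labrafil, given by oral gavage at 100 μCi/kg to male rats (225-252 g) fasted overnight through 4 h post-dose. One rat per time point. Carcasses frozen in hexane/dry ice and cut into 40 µm sagittal sections. QWBA read on phosphor plates against [14C]glucose standards, reported as µg eq/g. LLOQ 0.037 µg eq/g.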

Rattus norvegicus [2] = experiment: Biodistribution in male Sprague-Dawley rat kidney cortex at 5 mg/kg, po administered as single dose measured after 24 hrs; format: ADME, organism-based
Pancreas [3] = experiment: Biodistribution in male Sprague-Dawley rat pancreas at 5 mg/kg, po administered as single dose measured after 8 hrs; format: ADME, organism-based; outline: as §1
Brain = experiment: Biodistribution in female Sprague-Dawley rat brain at 5 mg/kg, po administered as single dose measured after 24 hrs; format: ADME, organism-based
Outline: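 [14C]Apixaban (1.0 mg/mL, 20 μCi/mL in 0.5% Tween 80 in Labrafil) given as a single oral gavage of 5 mg/kg (100 μCi/kg) to fasted female SD rats, one rat per time point. Carcasses were frozen in hexane/dry ice and cut into 40 µm sagittal sections for QWBA against [14C]glucose standards. Brain radioactivity is reported as µg eq/g, with LLOQ 0.037 µg eq/g.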

Thymus [4] = experiment: Biodistribution in female Sprague-Dawley rat thymus at 5 mg/kg, po administered as single dose measured after 8 hrs; format: ADME, organism-based
Outline: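 Quantitative whole-body autoradiography was run after a single 5 mg/kg (100 μCi/kg) oral gavage to fasted female or pregnant SD rats, one rat per time point. Carcasses were frozen in hexane/dry ice, and 40 µm sagittal sections were dried at −20°C for at least 48 h. Sections were exposed to a phosphor plate alongside [14C]glucose standards (0.001–6.5 µCi/g). Results are µg eq/g, with LLOQ 0.037 µg eq/g.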

Liver [5] = experiment: Biodistribution in female Sprague-Dawley rat liver at 5 mg/kg, po administered as single dose measured after 8 hrs; format: ADME, organism-based
Outline: (§2)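 [¹⁴C]Apixaban given by oral gavage at 5 mg/kg (100 μCi/kg) in 0.5% Tween 80 in Labrafil (1.0 mg/mL dosing solution) to rats fasted overnight through 4 h post-dose. One rat per time point; carcass frozen in hexane/dry ice. Quantitative whole-body autoradiography used 40 µm sagittal sections and a phosphor imaging plate calibrated with [¹⁴C]glucose standards (0.001–6.5 μCi/g). Read-out in µg eq apixaban/g; LLOQ 0.037 μg eq/g.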

Rattus norvegicus [6] = experiment: Biodistribution in male Sprague-Dawley rat brown fat at 5 mg/kg, po administered as single dose measured after 72 hrs; format: ADME, organism-based, Brown adipose tissue
Outline: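 Fasted male SD rats (225-252 g) each received one oral gavage dose of [14C]apixaban, 5 mg/kg (100 μCi/kg), in 0.5% Tween 80/Labrafil vehicle. One rat was killed per time point, from 0.5 to 168 h. Frozen carcasses were cut into 40 µm sagittal whole-body sections and read by QWBA phosphor imaging against [14C]glucose calibrants. Results are in µg apixaban eq/g; BLQ <0.037 µg eq/g.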

Pancreas [7] = experiment: Biodistribution in male Sprague-Dawley rat pancreas at 5 mg/kg, po administered as single dose measured after 1 hr; format: ADME, organism-based; outline: as §1
Pancreas [8] = experiment: Biodistribution in pregnant Sprague-Dawley rat pancreas at 5 mg/kg, po administered as single dose measured after 8 hrs; format: ADME, organism-based
Outline: (§3)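 Pregnant SD rats (270-319 g) were fasted overnight and given one oral gavage of 5 mg/kg (100 μCi/kg) in 0.5% Tween 80 in Labrafil. One rat was euthanized per time point (0.5, 1, 4, 8, 24, 48 h) and the carcass frozen. 40 µm sagittal sections were phosphor-imaged against [14C]glucose standards and results reported as µg eq/g; LLOQ 0.037 µg eq/g.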

Rattus norvegicus [9] = experiment: Biodistribution in pregnant Sprague-Dawley rat pituitary gland at 5 mg/kg, po administered as single dose measured after 24 hrs; format: ADME, organism-based; outline: as §3
Rattus norvegicus [10] = experiment: Biodistribution in pregnant Sprague-Dawley rat amnion at 5 mg/kg, po administered as single dose measured after 24 hrs; format: ADME, organism-based
Lung = experiment: Biodistribution in female Sprague-Dawley rat lung at 5 mg/kg, po administered as single dose measured after 0.5 hrs; format: ADME, organism-based; outline: as §2
[11] = Drug level in lactating Sprague-Dawley rat milk at 5 mg/kg, po administered as single dose after 2 hrs; format: ADME, organism-based
Rattus norvegicus [12] = experiment: Biodistribution in pregnant Sprague-Dawley rat brown fat at 5 mg/kg, po administered as single dose measured after 48 hrs; format: ADME, organism-based, Brown adipose tissue
Outline: (§4)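 Fasted pregnant SD rats (n=6, 270-319 g) each received one oral gavage dose of [14C]apixaban, 5 mg/kg (100 μCi/kg), in 0.5% Tween 80/Labrafil. One rat was killed at each of 0.5, 1, 4, 8, 24 and 48 h. Carcasses were frozen in hexane/dry ice, cut into 40 µm sagittal sections, exposed to phosphor plates and quantified against [14C]glucose standards as µg eq/g. LLOQ was 0.037 µg eq/g.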

Harderian gland = experiment: Biodistribution in pregnant Sprague-Dawley rat harderian gland at 5 mg/kg, po administered as single dose measured after 48 hrs; format: ADME, organism-based; outline: as §4
Rattus norvegicus [13] = experiment: Biodistribution in pregnant Sprague-Dawley rat placenta at 5 mg/kg, po administered as single dose measured after 48 hrs; format: ADME, organism-based; outline: as §3
Rattus norvegicus [14] = experiment: Biodistribution in pregnant Sprague-Dawley rat bone marrow at 5 mg/kg, po administered as single dose measured after 4 hrs; format: ADME, organism-based
Thymus [15] = experiment: Biodistribution in pregnant Sprague-Dawley rat thymus at 5 mg/kg, po administered as single dose measured after 4 hrs; format: ADME, organism-based
Rattus norvegicus [16] = experiment: Biodistribution in fetal kidney of pregnant Sprague-Dawley rat at 5 mg/kg, po administered as single dose measured after 4 hrs; format: ADME, organism-based
Outline: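 Pregnant rats, 270-319 g and fasted overnight, received [14C]apixaban by oral gavage at 100 μCi/kg in 0.5% Tween 80/Labrafil. One dam per time point was euthanized and frozen in hexane/dry ice. Fetal tissue radioactivity was measured by QWBA on 40 µm sagittal sections calibrated with [14C]glucose standards. Values are in µg eq/g, with LLOQ 0.037 μg eq/g.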

[17] = AUC (0 to t) in lactating Sprague-Dawley rat milk at 5 mg/kg, po administered as single dose; format: ADME, organism-based
Outline: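 Fasted lactating SD rats received 5 mg/kg [14C]apixaban orally (formulation 5.0 mg/mL, 20 μCi/mL). Oxytocin was injected subcutaneously 15 min before collection, and 1 mL milk was taken under anesthesia by milking machine. Sampling was predose and at 0.5–24 h, 3 rats per time point. Plasma was obtained at 1300g for 10 min. Duplicate 50–100 µL aliquots were counted by LSC for 10 min. AUC was calculated in WinNonlin.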

Rattus norvegicus [18] = experiment: Biodistribution in pregnant Sprague-Dawley rat placenta at 5 mg/kg, po administered as single dose measured after 0.5 hrs; format: ADME, organism-based

## COc1ccc(-n2nc(C(N)=O)c3c2C(=O)N(c2ccc(N4CCCC[14C]4=O)cc2)CC3)cc1
Liver [1]
  Radiolabel recovery: 0.39 ugequiv/g
Rattus norvegicus [2]
  Radiolabel recovery: < 0.037 ugequiv/g
Pancreas [3]
  Radiolabel recovery: 0.12 ugequiv/g
Brain
  Radiolabel recovery: < 0.037 ugequiv/g
Thymus [4]
  Radiolabel recovery: 0.09 ugequiv/g
Liver [5]
  Radiolabel recovery: 1.12 ugequiv/g
Rattus norvegicus [6]
  Radiolabel recovery: Not sampled as not visualised in autoradiograph
Pancreas [7]
  Radiolabel recovery: 0.62 ugequiv/g
Pancreas [8]
  Radiolabel recovery: 0.09 ugequiv/g
Rattus norvegicus [9]
  Radiolabel recovery: Not sampled as not visualised in autoradiograph
Rattus norvegicus [10]
  Radiolabel recovery: 3.52 ugequiv/g
Lung
  Radiolabel recovery: 0.43 ugequiv/g
[11]
  Radiolabel recovery: 7.59 µg/mL
Rattus norvegicus [12]
  Radiolabel recovery: Not detected assumed BLQ
Harderian gland
  Radiolabel recovery: Not detected assumed BLQ
Rattus norvegicus [13]
  Radiolabel recovery: Not detected assumed BLQ
Rattus norvegicus [14]
  Radiolabel recovery: 0.46 ugequiv/g
Thymus [15]
  Radiolabel recovery: 0.54 ugequiv/g
Rattus norvegicus [16]
  Radiolabel recovery: 0.46 ugequiv/g
[17]
  AUCt: 103000 ngequiv.hr/g
Rattus norvegicus [18]
  Radiolabel recovery: 1.02 ugequiv/g
